# A selection: hits, their analogues and other compounds. The true share with any hit is near 2.9%.
# SENP7 inh: blocks the human protease SENP7 | Q9BQF6 | 330,000 compounds, 1.5% hits | inhibition, % at 5 µM | recombinant SENP7, Z-RLRGG-aminoluciferin luminescence, 40 min;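 active means inhibition above about 50% at the single test dose, limit read from the data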
# SENP8 block-1: SENP8 (human) protease inhibition | Q96LD8 | recombinant SENP8, Nedd8 substrate fluorescence | inhibition, % at 20 µM | 360,000 compounds, 0.64% hits | AID 602440; in the data active means inhibition mostly above about 40%, no sharp cut-off; inactive means mostly below about 27%
# SENP1 inh: inhibitors of human SENP1 SUMO protease catalytic domain; recombinant SENP1 catalytic domain, CyPet-SUMO1-YPet FRET cleavage; AID 624204; 360,000 compounds, 0.21% hits; inhibition, % at 10 µM; Q9P0U3;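 active means inhibition at least 30% at 10 µM, raw YFP signal under a set limit, fluorescence ratio 0.5 to 1.5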
#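 Assay system: hSENP1 catalytic domain, recombinant. Amount: SENP1 enzyme, 20 pM final. Schedule: 50 min reaction, RT, dark. Technique: FRET, CFP and YFP emission. Control set: no-enzyme wells low, DMSO-plus-enzyme wells high control.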
# Apaf1 inhib: human Apaf-1 inhibition. 330,000 compounds, 0.71% hits. reconstituted apoptosome caspase-3 activity, DEVD-Rh110 fluorescence. inhibition, % at 20 µM. O14727. AID 489030; active means inhibition of at least 40% at 20 µM
#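 System: reconstituted apoptosome with Apaf-1, cytochrome c, caspase-9, procaspase-3, dATP; Signal: Rh110 fluorescence intensity; Schedule: 30 min compound preincubation, 50 min activation, room temperature; Reagent: cytochrome c trigger plus (Z-DEVD)2-Rh110 caspase-3 substrate.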
# SENP8 block-2: blocks the human protease SENP8; Q96LD8; inhibition, % at 10 µM; 330,000 compounds, 1.2% hits; purified SENP8, Z-RLRGG-aminoluciferin cleavage, luminescence; AID 2540; in the data active means inhibition above about 50%
# SENP6 inh: inhibitors of human SENP6 protease. Q9GZR1. Recombinant SENP6 catalytic domain, aminoluciferin luminescence. inhibition, % at 10 µM. 330,000 compounds, 1.8% hits;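 active means inhibition above about 50% at the single tested dose, limit read from the data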
# Target sequence (Q9GZR1 628-1112 limits assumed): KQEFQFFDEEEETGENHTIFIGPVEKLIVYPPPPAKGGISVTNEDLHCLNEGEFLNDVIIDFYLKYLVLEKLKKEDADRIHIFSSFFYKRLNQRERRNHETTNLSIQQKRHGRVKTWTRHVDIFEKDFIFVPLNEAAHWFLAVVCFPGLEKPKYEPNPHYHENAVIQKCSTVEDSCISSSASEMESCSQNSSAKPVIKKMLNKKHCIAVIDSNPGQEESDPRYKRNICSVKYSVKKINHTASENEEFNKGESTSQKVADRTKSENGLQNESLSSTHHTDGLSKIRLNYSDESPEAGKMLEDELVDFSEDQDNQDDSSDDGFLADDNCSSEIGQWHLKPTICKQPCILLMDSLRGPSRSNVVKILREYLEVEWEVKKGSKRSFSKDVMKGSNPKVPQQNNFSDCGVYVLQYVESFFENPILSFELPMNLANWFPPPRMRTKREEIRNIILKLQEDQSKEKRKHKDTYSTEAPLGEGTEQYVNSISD
# Apaf-1 inh conf2: confirmation of Apaf-1 inhibitors | shares compounds with Apaf1 inhib | reconstituted apoptosome, caspase-3 DEVD-Rh110 fluorescence | inhibition, % at 20 µM | 1,800 compounds, 25% hits | AID 504614;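 active means mean inhibition of at least 40% at 20 µM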
# Rh110 interf inh: counter-screen for Apaf-1 inhibitors: fluorescence interference | shares compounds with Apaf1 inhib | Rh110 fluorescence interference, quenched caspase reaction | activation (fluorescence interference), % at 20 µM | 1,800 tested, under 10 active;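 active means signal rise of 40% or more at 20 µM, treated as a fluorescence artifact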
# Fluor interf inh: Apaf-1 inhibitor counter-screen fluorescence artifact; shares compounds with Apaf1 inhib; IC50, µM; 460 tested, under 10 active; fluorescence interference counterscreen, Apaf-1 assay format; call rule not given here
# SENP8 conf: confirmation of human SENP8 protease inhibitors. shares compounds with SENP8 block-1. inhibition, % at 25 µM. purified SENP8, Nedd8-AMC/pro-Nedd8 cleavage fluorescence, 30 min. 1,400 compounds, 15% hits; in the data active means inhibition mostly above about 39%, no sharp cut-off; inactive means mostly below about 34%
# Numbers stand for hits; – = inactive; · = no result given.
SMILES,SENP7 inh,SENP8 block-1,SENP1 inh,Apaf1 inhib,SENP8 block-2,SENP6 inh,Apaf-1 inh conf2,Rh110 interf inh,others
Nc1c(C(=O)OCc2ccccc2)c2nc3ccccc3nc2n1Cc1cccs1,–,–,–,86,–,–,–,–,
CC1CN1P(=S)(c1ccccc1)N1CC1C (configuration not stated),·,–,–,·,·,·,·,·,
CCCCOCCCn1c(N)c(C(=O)OC(C)COC)c2nc3ccccc3nc21 (configuration not stated),–,–,–,–,–,–,·,·,
C[n+]1c(-c2ccccc2)c2cc(N)ccc2c2ccc(N)cc21,95,95,–,98,93,82,80,–,Fluor interf inh=–
CC1(C)CN(S(=O)(=O)OCC(Cl)(Cl)Cl)C(=O)N1,–,–,–,–,–,–,·,·,
CCCCn1c(N)c(C(=O)NCCN2CCOCC2)c2nc3ccccc3nc21,–,–,–,–,–,–,·,·,
NCCc1ccc(OCc2ccccc2)c(OCc2ccccc2)c1,–,–,–,46,–,–,–,–,
c1ccc(CCCN2CCN(CCOC(c3ccccc3)c3ccccc3)CC2)cc1,–,–,–,51,–,–,–,–,
O=S(=O)(c1cccc(C(F)(F)F)c1)N1Cc2ccccc2-n2nncc2C1,·,–,–,·,·,·,·,·,
Fc1ccc(C(OCCN2CCCC2)c2ccc(F)cc2)cc1,–,–,–,–,–,–,·,·,
CCCCCCCCCCCCCCCC[N+](C)(C)C,–,–,–,85,–,–,46,–,Fluor interf inh=–
O=[N+]([O-])c1ccc(NCc2ccc(Cl)cc2)c2ccncc12,–,43,–,79,–,–,–,–,SENP8 conf=–
Cc1c2ccncc2c(C)c2c1[nH]c1ccccc12,–,–,–,67,–,–,–,–,
O=C(c1cc(Cl)cc(Cl)c1)N1Cc2ccccc2-n2nncc2C1,·,–,–,·,·,·,·,·,
CC(C)(C)NC(=S)N1Cc2ccccc2-n2nncc2C1,·,–,–,·,·,·,·,·,
COCCCn1c(N)c(C(=O)Nc2ccccc2)c2nc3ccccc3nc21,–,–,–,51,–,–,–,–,
Cn1c(=O)oc(=O)c2ccccc21,·,–,–,·,·,·,·,·,
CN(C)C(=O)Oc1ccc(OC(=O)N(C)C)cc1,–,–,–,–,–,–,·,·,
COCCCn1c(N)c(C(=O)OC(C)COC)c2nc3ccccc3nc21 (configuration not stated),–,–,–,74,–,–,–,–,
Cc1[nH]n(-c2ccccc2)c(=O)c1C(c1ccc([N+](=O)[O-])cc1)c1c(C)[nH]n(-c2ccccc2)c1=O,–,90,–,79,–,–,–,–,
c1ccc2c(c1)[nH]c1cnccc12,–,–,–,–,–,–,·,·,
COc1cc2c3c(c1OC)Oc1ccc(cc1)C[C@H]1c4c(cc(OC)c(OC)c4Oc4ccc(cc4)C[C@@H]3N(C)CC2)CCN1C,–,–,–,45,–,–,–,–,
COC(=O)C1=C(c2cccc(OCc3ccccc3)c2)C[C@@H]2CC[C@H]1N2C(=O)NC1CCN(Cc2ccccc2)CC1,–,–,–,48,–,–,–,–,
FC(F)(F)c1ccccc1CCN1CCNCC1,–,–,–,–,–,–,·,·,
COC(=O)C1=C(c2ccc(Cl)c(C(F)(F)F)c2)C[C@@H]2CC[C@H]1N2C(=O)NCCOc1ccc(OC)cc1,–,–,–,40,–,–,–,–,
COC(=O)C1=C(c2ccc(F)cc2F)C[C@@H]2CC[C@H]1N2C(=O)NCCOc1ccccc1,–,–,–,–,–,–,·,·,

# Screening data from PubChem.
